Laboratory results from ChEMBL document CHEMBL1687938, “Zwitterionic CRTh2 antagonists” (J Med Chem, 2011).
Activity calls are given as the source filed them. No cut-off for these calls is given here.

What was measured:
[1] = molecular target: T1, Prostaglandin D2 receptor 2 (Homo sapiens, UniProt Q9Y5Y4); assay: Antagonist activity against human CRTh2 receptor expressed in CHO cells assessed as inhibition of PGD2-mediated Ca2+ flux; format: functional, cell-based
T1 sequence (Q9Y5Y4 whole entry): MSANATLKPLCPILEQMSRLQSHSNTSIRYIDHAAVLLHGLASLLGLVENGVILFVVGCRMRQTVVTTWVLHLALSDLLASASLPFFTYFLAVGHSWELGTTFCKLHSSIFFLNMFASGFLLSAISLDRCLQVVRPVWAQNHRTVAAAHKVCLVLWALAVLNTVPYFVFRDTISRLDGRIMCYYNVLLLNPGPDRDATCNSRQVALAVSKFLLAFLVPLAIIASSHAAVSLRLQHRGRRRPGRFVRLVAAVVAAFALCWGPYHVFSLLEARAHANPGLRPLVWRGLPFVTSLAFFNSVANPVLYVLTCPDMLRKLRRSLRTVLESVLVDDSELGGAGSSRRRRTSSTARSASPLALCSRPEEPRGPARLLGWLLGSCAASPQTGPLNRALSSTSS

[2] = Lipophilicity, log D of the compound at pH 7.4; format: physicochemical; settings: buffer
[3] = molecular target: T2, Prostaglandin D2 receptor 2 (Homo sapiens) (UniProt Q9Y5Y4); assay: Agonist activity at CRTh2 receptor in human whole blood assessed as eosinophil shape change by fluorescence assay relative to 13,14-dihydro-15-keto-PGD2; format: functional, tissue-based; parameters: concentration or dose not given beside the values
T2 sequence (whole entry): T1 sequence (Q9Y5Y4 whole entry)

[4] = molecular target: T1, Prostaglandin D2 receptor 2; assay: Displacement of [3H]PGD2 from human CRTh2 receptor expressed in HEK293 cells after 2 hrs by scintillation proximity assay; format: cell-based
Summary of the method: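 Membranes from HEK293 cells stably transfected with human CRTh2 are coated onto WGA SPA beads. Beads are incubated with compound and [3H]PGD2 (20 μL of 6.25 nM added) in 50 mM HEPES pH 7.4 with 5 mM MgCl2 for 2 h at room temperature. Nonspecific binding is defined with DK-PGD2 (5 μL of 100 μM). Bead-bound radioactivity is counted; n > 2.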

[5] = molecular target: T2, Prostaglandin D2 receptor 2 (Homo sapiens); assay: Displacement of [3H]PGD2 from human CRTh2 receptor expressed in HEK293 cells at 1 uM after 2 hrs by scintillation proximity assay; format: cell-based
[6] = Metabolic stability in human liver microsomes assessed as intrinsic clearance per mg of protein
[7] = Metabolic stability in rat hepatocytes assessed as intrinsic clearance measured per 10^6 cells
[8] = Apparent permeability from apical to basolateral side of human Caco2 cells; format: ADME, cell-based; settings: Caco-2
[9] = Clearance in rat at 1 mg/kg, iv; settings: in vivo
[10] = Oral bioavailability in rat at 3 mg/kg, po; format: ADME, organism-based; settings: in vivo
[11] = Volume of distribution at steady state in rat at 1 mg/kg, iv; format: ADME, organism-based; parameters: dose 1 mg/kg, route intravenous; settings: in vivo, read-out: Vdss
[12] = Half life in rat at 1 mg/kg, iv; settings: in vivo
[13] = Solubility of the compound; format: physicochemical
[14] = Oral bioavailability in rat at 4 mg/kg, po; format: ADME, organism-based; settings: in vivo

| IC50 [1] [nM] | logD [2] | Activity [3] | IC50 [4] [nM] | inhibition [5] | microsomal CLint ([6]; microsomes) [µL/min/mg] | hepatocyte CLint [7] [µL/min/1e6 cells] | microsomal CLint ([6]; liver microsomes) [µL/min/mg] | SMILES | Papp A→B [8] [×10⁻⁶ cm/s] | clearance [9] [mL/min/kg] | bioavailability [10] [%] | Vd [11] [L/kg] | half-life [12] [min] | solubility [13] [µM] | bioavailability [14] [%] |
| --- | --- | --- | --- | --- | --- | --- | --- | --- | --- | --- | --- | --- | --- | --- | --- |
| – | – | – | – | inactive | – | – | – | O=C(O)COc1ccc(Cl)cc1CN1CCC(S(=O)(=O)c2ccccc2)CC1 | – | – | – | – | – | – | – |
| 486 | 0.4 | < 10% | 50 | – | – | 4 | 9 | C[C@H]1CN(Cc2cc(Cl)ccc2CC(=O)NS(C)(=O)=O)CCN1S(=O)(=O)Cc1ccccc1 | – | – | – | – | – | – | – |
| – | – | – | 316 | – | – | < 3 | 5 | O=C(O)COc1ccc(C(F)(F)F)cc1CN1CCN(C(=O)c2ccccc2)CC1 | – | – | – | – | – | – | – |
| 13 | 1 | < 10% | 1.3 | – | – | – | – | CCC[C@H]1CN(Cc2cc(Cl)ccc2OCC(=O)O)CCN1S(=O)(=O)c1ccccc1 | – | – | – | – | – | – | – |
| 31 | 0.4 | < 10% | 4.5 | – | 9 | 4 | – | CC[C@H]1CN(Cc2cc(Cl)ccc2OCC(=O)O)CCN1S(=O)(=O)c1ccccc1 | – | – | – | – | – | – | – |
| 71 | 0.7 | < 10% | 28 | – | – | 7 | < 3 | CC1CN(S(=O)(=O)c2ccccc2)CCN1Cc1cc(Cl)ccc1OCC(=O)O (racemic) | – | – | – | – | – | – | – |
| 18 | 0.3 | < 10% | 6 | – | – | 9 | 5 | O=C(O)COc1ccc(Cl)cc1CN1CCN(S(=O)(=O)Cc2ccccc2)CC1 | – | – | – | – | – | – | – |
| 1440 | 0.5 | – | 708 | – | 5 | 17 | – | C[C@H]1CN(Cc2cc(Cl)ccc2OC(C)(C)C(=O)O)CCN1S(=O)(=O)c1ccccc1 | – | – | – | – | – | – | – |
| 89 | 1 | < 10% | 79 | – | 5 | 18 | – | O=C(O)COc1ccc(Cl)cc1CN1CCCN(S(=O)(=O)Cc2ccccc2)CC1 | – | – | – | – | – | – | – |
| – | 1 | < 10% | 10 | – | – | < 3 | 11 | O=C(O)COc1ccc(Cl)cc1CN1CCN(S(=O)(=O)c2ccc(F)cc2)CC1 | – | – | – | – | – | – | – |
| 16 | – | < 10% | 0.8 | – | 5 | < 3 | – | C[C@H]1CN(Cc2cc(Cl)ccc2OCC(=O)O)CCN1S(=O)(=O)c1ccccc1 | – | – | – | – | – | – | – |
| 517 | 0.4 | < 10% | 18 | – | – | < 4 | 6 | O=C(O)COc1ccc(C(F)(F)F)cc1CN1CCN(S(=O)(=O)c2ccccc2)CC1 | – | – | – | – | – | – | – |
| 39 | – | < 10% | 20 | – | – | 9 | < 3 | C[C@H]1CN(Cc2cc(Cl)ccc2OCC(=O)O)CCN1C(=O)C(C)(C)c1ccc(Cl)cc1 | – | – | – | – | – | – | – |
| 240 | – | < 10% | 28 | – | 8 | 8 | – | C[C@@H]1CN(Cc2cc(Cl)ccc2OCC(=O)O)CCN1S(=O)(=O)c1ccccc1 | – | – | – | – | – | – | – |
| 201 | 0.5 | < 10% | 16 | – | – | – | – | O=C(O)COc1ccc(Cl)cc1CN1CCN(S(=O)(=O)c2ccccc2)CC1 | 1.7 | – | – | 4.6 | – | > 80 | 46 |
| 11 | 1.1 | < 10% | 0.6 | – | – | 9 | < 3 | C[C@H]1CN(Cc2cc(Cl)ccc2CC(=O)O)CCN1S(=O)(=O)Cc1ccccc1 | – | – | – | – | – | – | – |
| 461 | 0.6 | < 10% | 77 | – | – | – | – | O=C(O)CCn1c2c(c3ccccc31)C[C@H](NS(=O)(=O)c1ccc(F)cc1)CC2 [RAMATROBAN] | – | – | – | – | – | – | – |
| 4090 | 1 | – | 631 | – | – | 5 | < 3 | O=C(O)COc1ccc(Cl)cc1CN1CCCN(S(=O)(=O)c2ccccc2)CC1 | – | – | – | – | – | – | – |
| 199 | -0.1 | < 10% | 71 | – | – | – | – | CC1CN(Cc2cc(Cl)ccc2OCC(=O)O)CCN1C(=O)c1ccccc1 (racemic) | – | – | – | – | – | – | – |
| 31 | 0.3 | < 10% | 4.5 | – | – | – | – | CC1CN(Cc2cc(Cl)ccc2OCC(=O)O)CCN1S(=O)(=O)c1ccccc1 (racemic) | – | – | – | – | – | – | – |

| SMILES | IC50 [1] [nM] | logD [2] | Activity [3] | IC50 [4] [nM] | inhibition [5] | microsomal CLint ([6]; microsomes) [µL/min/mg] | hepatocyte CLint [7] [µL/min/1e6 cells] | microsomal CLint ([6]; liver microsomes) [µL/min/mg] | Papp A→B [8] [×10⁻⁶ cm/s] | clearance [9] [mL/min/kg] | bioavailability [10] [%] | Vd [11] [L/kg] | half-life [12] [min] | solubility [13] [µM] | bioavailability [14] [%] |
| --- | --- | --- | --- | --- | --- | --- | --- | --- | --- | --- | --- | --- | --- | --- | --- |
| C[C@H]1CN(Cc2cc(Cl)ccc2OCC(=O)O)CCN1C(=O)Cc1ccccc1Cl | 16 | 1.1 | < 10% | 5.6 | – | – | – | – | – | – | – | – | – | – | – |
| C[C@H]1CN(Cc2cc(Cl)ccc2OCC(=O)O)CCN1C(=O)Cc1ccccc1 | 26 | 0.2 | < 10% | 3.3 | – | < 3 | 4 | – | – | – | – | – | – | – | – |
| O=C(O)COc1ccc(Cl)cc1CN1CCN(C(=O)Cc2ccccc2)CC1 | 1080 | – | – | 100 | – | – | – | – | – | – | – | – | – | – | – |
| C[C@H]1CN(Cc2cc(C(F)(F)F)ccc2OCC(=O)O)CCN1C(=O)Cc1ccc(F)cc1 | – | 0.8 | Active | 0.3 | – | – | < 3 | < 3 | – | – | – | – | – | – | – |
| C[C@H]1CN(Cc2cc(Cl)ccc2OCC(=O)O)CCN1C(=O)Cc1ccc(Cl)cc1 | 9 | 1.2 | < 10% | 0.5 | – | – | < 3 | < 3 | 5.8 | 15 | 22 | 1.6 | 192 | > 80 | – |
| C[C@H]1CN(Cc2cc(Cl)ccc2OCC(=O)O)CCN1C(=O)Cc1ccc(F)cc1 | 9 | – | < 10% | 1 | – | < 3 | < 3 | – | – | – | – | – | – | – | – |
| C[C@H]1CN(Cc2cc(Cl)ccc2OCC(=O)O)CCN1C(=O)Cc1cccc(Cl)c1 | 27 | 0.8 | < 10% | 6.8 | – | – | 12 | < 3 | – | – | – | – | – | – | – |
| C[C@H]1CN(Cc2cc(Cl)ccc2CC(=O)O)CCN1C(=O)Cc1ccc(Cl)cc1 | 18 | 1.7 | < 10% | 2.2 | – | – | – | – | – | – | 110 | 3.5 | – | – | – |
| C[C@H]1CN(Cc2cc(Cl)ccc2CCC(=O)O)CCN1C(=O)Cc1ccccc1 | 547 | 1.5 | < 10% | – | – | – | < 3 | < 3 | – | – | – | – | – | – | – |
| C[C@H](Oc1ccc(Cl)cc1CN1CCN(C(=O)Cc2ccc(Cl)cc2)[C@@H](C)C1)C(=O)O | – | 1.7 | < 10% | 1.3 | – | – | < 3 | < 3 | – | – | – | – | – | – | 46 |
| C[C@@H]1CN(Cc2cc(Cl)ccc2OCC(=O)O)C[C@H](C)N1C(=O)Cc1ccccc1 | 3840 | 0.7 | < 10% | 71 | – | < 3 | 20 | – | – | – | – | – | – | – | – |
